# PKA-R2B act = activators of PKA-R2B holoenzyme, primary screen, biochemical, fluorescence polarization, Cy5-IP20, human. cAMP-dependent protein kinase catalytic subunit beta (Homo sapiens) + cAMP-dependent …. AID 504700, 2011. actives 0.079% (n = 340,000). activation, % at 11.4 µM. PKA-R2B holoenzyme dissociation; R2B truncated from residue 108, S112A mutant; 0% DMSO only, 100% 113 µM cGMP;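 active = activation above a cutoff set at the mean over all compounds plus 3 SD, cut at about 18% in these data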;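 note: higher means more holoenzyme dissociation and a rise in polarization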
# procasp7 counter = procaspase-7 activators, primary screen, counter-screen for procaspase-3 activator project, biochemical, absorbance, HTS, human; actives 0.093% (n = 330,000); Caspase-7 (Homo sapiens), P55210; recombinant procaspase-7, Ac-DEVD-pNA absorbance 405 nm; D23A/D198A/D206A triple mutant, cannot self-cleave; scale: DMSO 0, 5 µM enzyme 100; activation, % at 8.5 µM;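 active = percent activation above the screen-wide mean plus 3 SD, cut at about 25% in these data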
# Target sequence (P55210 whole entry D23A/D198A/D206A): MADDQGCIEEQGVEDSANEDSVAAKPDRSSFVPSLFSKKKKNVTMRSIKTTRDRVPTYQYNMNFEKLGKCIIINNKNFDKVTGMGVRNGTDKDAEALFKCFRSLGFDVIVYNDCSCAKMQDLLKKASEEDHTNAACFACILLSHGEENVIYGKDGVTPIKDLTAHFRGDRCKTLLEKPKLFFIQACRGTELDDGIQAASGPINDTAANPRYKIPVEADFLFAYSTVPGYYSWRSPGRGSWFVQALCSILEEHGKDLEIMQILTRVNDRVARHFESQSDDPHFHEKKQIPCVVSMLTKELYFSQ
#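 buffer or medium = Zinc-free HEPES/NaCl buffer, pH 7.4 | material = Procaspase-7 triple mutant (PC-7 D3A) | input = 2 µM procaspase-7 mutant as dispensed | signal = Epi-absorbance of released pNA at 405 nm, two timepoints | timing = 1 h preincubation, 2 h reaction | replicates = singlicate compound testing | evaluation = % activation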
# PKA-R1A act = activators of PKA-R1A holoenzyme, primary screen, biochemical, fluorescence polarization, Cy5-IP20, bovine R1A, mouse PKAc. cAMP-dependent protein kinase type I-alpha regulatory subunit (Bos taurus) + …. actives 0.083% (n = 340,000). PKA-R1A dissociation; scaled: DMSO 0%, 113 µM cGMP 100%. activation, % at 11.4 µM;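 active = percent activation above the mean of all tested compounds plus 3 SD, cut at about 19% in these data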;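 note: higher means more PKAc released from R1A so a rise in polarization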
# procasp3 activ = activators of human procaspase-3 D3A mutant, primary screen, biochemical, absorbance, PC-3 D3A mutant, single concentration | recombinant procaspase-3 D3A, Ac-DEVD-pNA absorbance 405 nm | activation, % at 8.5 µM | actives 0.11% (n = 330,000);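 active = activation above the mean of all tested compounds plus 3 SD, cut at about 21% in these data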;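 note: 0% = DMSO alone and 100% = DMSO wells spiked with extra 5 µM PC-3 D3A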
#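 Compound: 8.5 µM single point, 0.8% DMSO / Material: Autoprocessing-dead procaspase-3 D3A mutant enzyme / Timing: 1 h preincubation plus 2 h reaction at 25 °C / Medium: Zinc-free HEPES/NaCl buffer with 0.01% Triton X-100 at pH 7.4 / Technique: 405 nm absorbance of p-nitroaniline, reads at 0 and 120 min / Repeats: one well per compound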
# R1A FP artifact = FP signal interference without PKA proteins, confirmation, artefact control for PKA-R1A activator project, biochemical, fluorescence polarization, triplicate. shares compounds with PKA-R1A act. AID 504799, 2011. actives 7% (n = 280). Cy5-IP20 peptide alone, fluorescence polarization artifact counterscreen. activation, % at 11.4 µM;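 active = mean activation over triplicate runs exceeds the adjusted cutoff derived for the parent primary screen, cut at about 19% in these data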;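 note: no PKA protein present so any polarization rise reflects compound interference; 0% = tracer peptide mix alone and 100% = mix with added PKA catalytic subunit; higher means stronger polarization artifact and likely false positive in parent screen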
# PKA-R1A act conf = activators of PKA-R1A holoenzyme, confirmation, biochemical, fluorescence polarization, Cy5-IP20, triplicate; shares compounds with PKA-R1A act; PKA-R1A holoenzyme dissociation; activation, % at 11.4 µM; actives 9% (n = 280);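 active = mean activation over replicate wells exceeds the adjusted hit threshold taken from the earlier primary screen, cut at about 20% in these data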;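 note: 0% = holoenzyme mix with DMSO only and 100% = cGMP-activated control wells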
# An asterisk follows results filed as active; / = not tested or not shown. Compounds with a hit are over-represented: about 0.29% of the library has one in this group of screens.
SMILES,PKA-R2B act,procasp7 counter,PKA-R1A act,procasp3 activ,R1A FP artifact,PKA-R1A act conf
Cc1cccc(OCC(=O)N2CCN(Cc3ccc4c(c3)OCO4)CC2)c1,-13.9,15.1,-0.1,-7.5,/,/
Cn1c(=O)c2c(ncn2CCCl)n(C)c1=O,5.3,-5.3,-9.6,0.6,/,/
CN(C(=O)Cc1ccc(Cl)c(Cl)c1)C(CN1CCCC1)c1cccc(OCC(=O)O)c1 (stereo not given),-5.5,4.1,19.0*,4.7,4.4,-0.8
O=C(COc1ccccc1Cl)N1CCCC(N2CCN(c3ccc(F)cc3)CC2)C1 (stereo not given),-9.1,4.7,19.0*,3.4,0.1,1.6
CCCCn1c(O)c(C(C)=NCCN2CCOCC2)c(=O)[nH]c1=O,-7.5,10.7,2.8,-5.4,/,/

# High-throughput results (PubChem BioAssay)
